# Assays:
# Mu-type opioid receptor = Mu-type opioid receptor (Homo sapiens, UniProt P35372); assay: Displacement of [3H]DAMGO from human mu opioid receptor expressed in CHO cells after 120 mins by liquid scintillation counting
# In short: (§1)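 Membranes from CHO cells stably expressing human μ, δ or κ opioid receptor. Radioligands: μ 1.3 nM [3H]DAMGO, δ 1.2 nM [3H]DPDPE, κ 1.7 nM [3H]U69,593; nonspecific with 1 μM of the matching unlabelled ligand.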
# [1] = target: Delta-type opioid receptor (Homo sapiens, UniProt P41143); assay: Displacement of [3H]DPDPE from human delta opioid receptor expressed in CHO cells after 120 mins by liquid scintillation counting; in short: as §1
# [2] = target: Sigma non-opioid intracellular receptor 1 (Rattus norvegicus, UniProt Q9R0C9); assay: Displacement of [3H](+)-pentazocine from sigma 1 receptor in rat brain homogenates after 120 mins by liquid scintillation counting
# In short: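 σ1 sites labelled with 5 nM [3H](+)-pentazocine in rat brain homogenate; nonspecific binding defined with 10 μM haloperidol. Up to 12 competitor concentrations, incubated 120 min at 25 °C. Terminated by vacuum filtration onto PEI-soaked GF/B filters, bound radioactivity counted by liquid scintillation. Ki obtained by Cheng–Prusoff.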
# [3] = target: Kappa-type opioid receptor (Homo sapiens, UniProt P41145); assay: Displacement of [3H]U69,593 from human kappa opioid receptor expressed in CHO cells after 120 mins by liquid scintillation counting; in short: as §1
# Kappa-type opioid receptor, sequence (P41145 whole entry): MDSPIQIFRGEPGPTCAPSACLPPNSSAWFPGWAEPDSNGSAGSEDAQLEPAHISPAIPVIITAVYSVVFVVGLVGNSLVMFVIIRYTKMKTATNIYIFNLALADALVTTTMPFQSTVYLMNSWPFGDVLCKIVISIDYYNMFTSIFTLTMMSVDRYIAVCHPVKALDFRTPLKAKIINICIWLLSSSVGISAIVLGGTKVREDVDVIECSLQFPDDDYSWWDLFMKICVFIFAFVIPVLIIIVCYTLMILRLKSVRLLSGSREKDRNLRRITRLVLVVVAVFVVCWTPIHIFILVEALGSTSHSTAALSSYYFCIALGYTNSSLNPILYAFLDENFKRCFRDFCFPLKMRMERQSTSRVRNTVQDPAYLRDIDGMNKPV
# Sigma non-opioid intracellular receptor 1, sequence (Q9R0C9 whole entry): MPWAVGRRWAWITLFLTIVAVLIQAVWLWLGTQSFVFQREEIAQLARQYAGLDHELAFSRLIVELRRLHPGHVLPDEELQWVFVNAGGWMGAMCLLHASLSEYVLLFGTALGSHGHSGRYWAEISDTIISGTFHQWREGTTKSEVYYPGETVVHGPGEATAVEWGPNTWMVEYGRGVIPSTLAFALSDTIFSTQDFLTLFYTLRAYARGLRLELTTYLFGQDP
# Delta-type opioid receptor, sequence (P41143 whole entry): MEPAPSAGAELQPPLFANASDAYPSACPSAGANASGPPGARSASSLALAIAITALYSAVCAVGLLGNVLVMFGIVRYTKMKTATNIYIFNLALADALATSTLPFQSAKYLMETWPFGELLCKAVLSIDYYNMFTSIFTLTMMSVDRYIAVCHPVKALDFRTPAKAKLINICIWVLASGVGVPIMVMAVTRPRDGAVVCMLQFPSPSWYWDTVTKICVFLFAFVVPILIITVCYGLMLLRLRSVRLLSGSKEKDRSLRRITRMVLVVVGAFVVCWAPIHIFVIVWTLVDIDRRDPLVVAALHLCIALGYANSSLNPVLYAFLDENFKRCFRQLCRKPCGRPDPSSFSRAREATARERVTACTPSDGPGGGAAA
# Mu-type opioid receptor, sequence (P35372 whole entry): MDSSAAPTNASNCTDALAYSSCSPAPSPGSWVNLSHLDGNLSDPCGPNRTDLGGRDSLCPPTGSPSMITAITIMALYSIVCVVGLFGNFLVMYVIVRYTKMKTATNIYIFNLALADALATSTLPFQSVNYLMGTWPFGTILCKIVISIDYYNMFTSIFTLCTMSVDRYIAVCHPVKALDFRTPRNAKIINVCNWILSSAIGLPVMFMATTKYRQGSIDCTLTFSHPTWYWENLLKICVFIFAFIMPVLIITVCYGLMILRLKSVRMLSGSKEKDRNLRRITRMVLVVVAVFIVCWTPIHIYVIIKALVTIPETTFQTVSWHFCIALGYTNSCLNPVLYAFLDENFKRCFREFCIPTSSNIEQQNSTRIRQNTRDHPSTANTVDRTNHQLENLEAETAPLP
Compound,Ki (Mu-type opioid receptor) [nM],Ki [1] [nM],Ki [2] [nM],Ki [3] [nM]
CN(CCc1ccccc1)[C@H]1CCCC[C@@H]1OCCCc1ccccc1,1600,> 10000,84,
CN(C)[C@H]1CCCC[C@@H]1OCCCc1ccccc1,2300,> 10000,59,> 10000
CN(CCCc1ccccc1)[C@H]1CCCC[C@@H]1OCCCc1ccccc1,3100,6200,790,2200
CN(CCCc1ccccc1)[C@H]1CCCC[C@@H]1O,,> 10000,19,> 10000
CN(C)[C@H]1CCCC[C@@H]1OC/C=C/c1ccccc1,4200,> 10000,4.6,> 10000
CN(CCc1ccccc1)[C@H]1CCCC[C@@H]1O,> 10000,> 10000,120,> 10000

# From BindingDB's records for doi:10.1016/j.bmc.2013.06.068 (University of Maryland, 2013)
